For assay [1], the system named is HBZY-1. Put plainly: Cytoprotective activity against HG-induced cell death in rat HBZY-1 cells at 0.9 uM after 24 to 96 hrs by MTT assay. In kind it is functional, cell-based. A general note: Formazan colour is commonly taken as a measure of viable cells.
For assay [2], the system named is HBZY-1. Put plainly: Cytoprotective activity against HG-induced cell death in rat HBZY-1 cells assessed as […] at 0.3 uM by Annexin V-FITC/propidium iodide staining-based flow cytometric analysis (reference value: 2.83). In kind it is functional.
Assay [3] relates to Rattus norvegicus. Put plainly: Antidiabetic activity in STZ-induced diabetic nephropathy Wistar rat model assessed as increase in total antioxidant capacity at 40 to 160 mg/kg administered daily for 8 weeks measured up to 8 weeks by ELISA. It is filed as functional, organism-based. In outline:
(§1)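 Male Wistar rats (300±50 g), adapted under specific pathogen-free conditions with free access to food and water. STZ diabetic nephropathy counted if blood glucose ≥13.88 mM with raised urinary microalbumin. Groups: saline, untreated DN, 40, 80 or 160 mg/kg, and reference inhibitor 100 mg/kg. Dosed daily for eight weeks. Urine and blood sampled at weeks 2, 4, 6 and 8. Mean ± SD, n = 8.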
On the technique in general: In an ELISA, binding on a coated surface is turned into a signal by an enzyme label.

Assay [4] concerns HBZY-1. Put plainly: Cytoprotective activity against HG-induced cell death in rat HBZY-1 cells assessed as […] by measuring late apoptotic cells at 0.3 uM by Annexin V-FITC/propidium iodide staining-based flow cytometric analysis (reference value: 18.81%). It is filed as functional. Background: A flow cytometer gives signals particle by particle.
The subject of assay [5] is Rattus norvegicus. Briefly: Antidiabetic activity in STZ-induced diabetic nephropathy Wistar rat model assessed as reduction in urinary microalbumin level at 40 to 160 mg/kg administered daily for 8 weeks measured up to 8 weeks by ELISA. It is filed as functional, organism-based. The procedure, abridged: as §1
Assay [6] concerns HBZY-1. Put plainly: Cytoprotective activity against HG-induced cell death in rat HBZY-1 cells assessed as increase in apoptosis by measuring late apoptotic cells at 0.9 uM by Annexin V-FITC/propidium iodide staining-based flow cytometric analysis (reference value: 18.81%). In kind it is functional.
Assay [7] relates to Rattus norvegicus. Briefly: Antidiabetic activity in STZ-induced diabetic nephropathy Wistar rat model assessed as decrease in laminin level at 40 to 160 mg/kg administered daily for 8 weeks measured up to 8 weeks by ELISA.
Assay [8] deals with HBZY-1. Put plainly: Downregulation of laminin levels in rat HBZY-1 cells at 0.3 to 0.9 uM by Western blot analysis. In kind it is functional, cell-based.
The test system of assay [9] is HBZY-1. Briefly: Cytoprotective activity against HG-induced cell death in rat HBZY-1 cells at 0.3 to 0.9 uM after 24 to 96 hrs by MTT assay. In kind it is functional, cell-based.
The subject of assay [10] is HBZY-1. Briefly: Cytoprotective activity against HG-induced cell death in rat HBZY-1 cells assessed as […] at 0.6 uM by Annexin V-FITC/propidium iodide staining-based flow cytometric analysis (reference value: 2.83). In kind it is functional.
Assay [11] relates to HBZY-1. Put plainly: Cytoprotective activity against HG-induced cell death in rat HBZY-1 cells assessed as […] by measuring early apoptotic cells at 0.6 uM by Annexin V-FITC/propidium iodide staining-based flow cytometric analysis (reference value: 8.13%). In kind it is functional.
The target of assay [12] is Aldo-keto reductase family 1 member B1 (Rattus norvegicus, UniProt P07943). Put plainly: Inhibition of AR in Sprague-Dawley rat lens using DL-glyceraldehyde as substrate by spectrophotometric analysis. The procedure, abridged:
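Inhibition is expressed relative to uninhibited enzyme activity, set as 100%. For the kinetic study, DL-glyceraldehyde was used at 0.083, 0.125, 0.25 and 1.0 mM. […] Results were analysed by Lineweaver-Burk double-reciprocal plots of 1/V against 1/S.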

Assay [13] deals with HBZY-1. Put plainly: Downregulation of collagen 4 levels in rat HBZY-1 cells at 0.3 to 0.9 uM by Western blot analysis. It is filed as functional, cell-based.
Assay [14] concerns HBZY-1. Briefly: Cytoprotective activity against HG-induced cell death in rat HBZY-1 cells assessed as […] by measuring early apoptotic cells at 0.9 uM by Annexin V-FITC/propidium iodide staining-based flow cytometric analysis (reference value: 8.13%). In kind it is functional.
Assay [15] deals with Rattus norvegicus. Briefly: Protection against […] in Wistar rat model assessed as reduction in glomerular mesangial hyperplasia at 40 to 160 mg/kg administered daily for 8 weeks measured after 8 weeks by hematoxylin/eosin dye-based analysis. It is filed as functional, organism-based. In outline:
as §1

In assay [16] the test system is Rattus norvegicus. Put plainly: Antidiabetic activity in STZ-induced diabetic nephropathy Wistar rat model assessed as decrease in collagen 4 level at 40 to 160 mg/kg administered daily for 8 weeks measured up to 8 weeks by ELISA.
Assay [17] deals with HBZY-1. Put plainly: Cytoprotective activity against HG-induced cell death in rat HBZY-1 cells assessed as increase in apoptosis by measuring late apoptotic cells at 0.6 uM by Annexin V-FITC/propidium iodide staining-based flow cytometric analysis (reference value: 18.81%). It is filed as functional.
The subject of assay [18] is Rattus norvegicus. Briefly: Antidiabetic activity in STZ-induced diabetic nephropathy Wistar rat model assessed as increase in catalase level at 40 to 160 mg/kg administered daily for 8 weeks measured up to 8 weeks by ELISA. In kind it is functional, organism-based. The procedure, abridged:
as §1

Assay [19] relates to Rattus norvegicus. Briefly: Antidiabetic activity in STZ-induced diabetic nephropathy Wistar rat model assessed as increase in total superoxide dismutase level at 40 to 160 mg/kg administered daily for 8 weeks measured up to 8 weeks by ELISA. It is filed as functional, organism-based. In outline: as §1
In assay [20] the test system is Rattus norvegicus. Briefly: Antidiabetic activity in STZ-induced diabetic nephropathy Wistar rat model assessed as reduction in blood glucose level at 40 to 160 mg/kg administered daily for 8 weeks measured up to 8 weeks by ELISA. In kind it is functional, organism-based. In outline:
as §1

For assay [21], the system named is Rattus norvegicus. Briefly: Antidiabetic activity in STZ-induced diabetic nephropathy Wistar rat model assessed as increase in glutathione level at 40 to 160 mg/kg administered daily for 8 weeks measured up to 8 weeks by ELISA. In kind it is functional, organism-based. The procedure, abridged: as §1
Assay [22] concerns HBZY-1. Briefly: Cytoprotective activity against HG-induced cell death in rat HBZY-1 cells assessed as […] by measuring early apoptotic cells at 0.3 uM by Annexin V-FITC/propidium iodide staining-based flow cytometric analysis (reference value: 8.13%). In kind it is functional.
In assay [23] the test system is HBZY-1. Briefly: Cytoprotective activity against HG-induced cell death in rat HBZY-1 cells assessed as […] at 0.3 to 0.9 uM by Hoechst staining-based analysis. In kind it is functional. The procedure, abridged: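 HBZY-1 rat mesangial cells grown in low-glucose DMEM (5.56 mM) with 10% FBS at 37°C and 5% CO2. Pretreated, then exposed to 33 mM glucose. 1×10^4 cells seeded per well, fixed in 70% ethanol for 20 min at room temperature, and stained with Hoechst for 5 min. Imaged by fluorescence microscopy at 400×.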

Assay [24] concerns the target Aldo-keto reductase family 1 member B1 (Homo sapiens) (UniProt P15121). Briefly: Uncompetitive inhibition of recombinant human AR at 60 to 140 nM in presence of various concentrations of DL-glyceraldehyde by Lineweaver-Burk plot analysis.
Assay [25] has as its system HBZY-1. Briefly: Cytoprotective activity against HG-induced cell death in rat HBZY-1 cells assessed as […] at 0.9 uM by Annexin V-FITC/propidium iodide staining-based flow cytometric analysis (reference value: 2.83). It is filed as functional.
The subject of assay [26] is HBZY-1. Put plainly: Cytoprotective activity against HG-induced cell death in rat HBZY-1 cells assessed as increase in apoptosis by measuring late apoptotic cells at 10 uM by Annexin V-FITC/propidium iodide staining-based flow cytometric analysis (reference value: 18.18%). In kind it is functional.
In assay [27] the test system is HBZY-1. Put plainly: Cytoprotective activity against HG-induced cell death in rat HBZY-1 cells assessed as […] by measuring early apoptotic cells at 10 uM by Annexin V-FITC/propidium iodide staining-based flow cytometric analysis (reference value: 8.13%). It is filed as functional.

The source of these data is ChEMBL document CHEMBL4043170, “1-Acetyl-5-phenyl-1H-pyrrol-3-ylacetate: An aldose reductase inhibitor for the treatment of diabetic nephropathy” (Bioorg Med Chem Lett, 2017).

A word on the IC50: it is the midpoint of a concentration-inhibition curve. Higher therefore signals a need for much substance.

The source made the active and inactive calls. No cut-off for these calls is given here.

Regarding `CC(=O)Oc1cc(-c2ccccc2)n(C(C)=O)c1`, the outcome in assay [1], in assay [3], in assay [5], in assay [7], in [8] and in assay [9] was Active. For the same compound, the result in assay [13], in [15], in assay [16], in [18], in assay [19] and in assay [20] was Active. The result in assay [21] and in [23] was Active. Moreover, the results for the “fold change (FC)” value in [2], in assay [10] and in [25] were 2.29, 2.07 and 1.93, respectively. The Activity is 13.67% in [4]; 8.45% in [6]; 5.66% in [11]; 9.97% in assay [14]; 10.31% in assay [17]; 8.18% in assay [22]. Also, the IC50 in assay [12] came out at 22.3 nM. For the same compound, in assay [24], the inhibition entry is “Active”.

For the compound `CC(/C=C1\SC(=S)N(CC(=O)O)C1=O)=C\c1ccccc1`, the Activity is recorded as 8.31% in [26] and 8.98% in assay [27]. Moreover, the result in assay [8] and in assay [13] was Active. In addition, the “fold change (FC)” value in [25] is listed as 1.81.
